Sampled rows, rich in hits. Any-hit rate of the full collection: about 2.9%.
TCR-CD3 inh – inhibitors of human TCR-CD3 interaction | TAMRA-labeled TCR probe fluorescence, biochemical | inhibition, % at 9.4 µM | 360,000 tested, 0.37% active | AID 651800;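 note: recombinant mutant TCR 2C K166C tagged with TAMRA read by polarization; 0% = receptor in buffer alone and 100% = receptor with positive control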
HTRA1 inh – blocks human HTRA1 serine peptidase. 340,000 tested, 0.5% active. recombinant HTRA1, FP-rhodamine activity-based probe, fluorescence polarization. inhibition, % at 5.96 µM. Q92743. AID 504803; in the data active = inhibition above about 36%;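 note: 0% = enzyme with DMSO and 100% = wells lacking enzyme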
Target sequence (Q92743 whole entry, looked up): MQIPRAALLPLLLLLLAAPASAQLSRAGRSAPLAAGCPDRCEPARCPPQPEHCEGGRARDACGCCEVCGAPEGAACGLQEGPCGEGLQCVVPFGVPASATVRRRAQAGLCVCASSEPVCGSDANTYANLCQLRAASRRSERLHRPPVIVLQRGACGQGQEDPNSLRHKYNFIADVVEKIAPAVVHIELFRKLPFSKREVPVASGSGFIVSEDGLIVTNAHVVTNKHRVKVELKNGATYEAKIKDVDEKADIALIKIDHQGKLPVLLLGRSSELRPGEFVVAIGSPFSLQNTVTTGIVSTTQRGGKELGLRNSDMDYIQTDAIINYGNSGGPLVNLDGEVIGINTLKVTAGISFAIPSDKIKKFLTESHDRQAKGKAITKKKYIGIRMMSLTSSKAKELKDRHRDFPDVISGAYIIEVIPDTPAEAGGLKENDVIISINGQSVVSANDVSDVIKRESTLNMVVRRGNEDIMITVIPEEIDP
SIAE inh – inhibitors of human sialic acid acetylesterase SIAE; Q9HAT2; SIAE FP-Rh probe binding, fluorescence polarization; inhibition, % at 9.66 µM; 370,000 tested, 0.69% active; AID 1053197;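 active = inhibition above a cutoff: mean of compounds within the control limits plus 3 SD of those, cut at about 17% in these data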;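 note: 0% = plate median of compound wells and 100% = probe without SIAE protein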
PAD4 inh – PAD4 (human) enzyme inhibition | recombinant PAD4, RCA probe fluorescence polarization | inhibition, % at 6.36 µM | 330,000 tested, 0.41% active | AID 485272;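 active = percent inhibition above a cutoff equal to the mean of all tested compounds plus 3 SD, cut at about 15% in these data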;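 note: 0% = PAD4 with RCA probe and DMSO and 100% = probe without PAD4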
ABHD4 inh – inhibitors of mouse ABHD4; purified mABHD4, FP-Rh probe fluorescence polarization; inhibition, % at 8.92 µM; 370,000 tested, 0.54% active;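 active = inhibition exceeding the mean over every tested compound plus 3 SD, cut at about 30% in these data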;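 note: 0% = plate median of compound wells and 100% = S159A mutant with DMSO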
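System: mouse ABHD4 enzyme, wild type / Medium: HEPES pH 7.0, NaCl, Pluronic buffer / Reagent: FP-Rh activity-based fluorescent probe / Control set: S159A mutant high control, sample median low control / Detection: fluorescence polarization with parallel and perpendicular emission, 525/598 nm / Schedule: 45 min + 60 min at 25 °C / Compound dosing: 8.92 µM, single dose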
PRMT1 inh – PRMT1 (human) inhibition, primary screen; recombinant PRMT1, activity-based probe fluorescence polarization; 370,000 tested, 1.3% active; AID 652257; inhibition, % at 2.79 µM; Q99873;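 active = inhibition above about 21% made by adding two undisclosed values, limit read from the data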
BSA probe FL – counter-screen for TCR-CD3 interaction inhibitors: BSA probe. shares compounds with TCR-CD3 inh. 1,200 tested, 10% active. TAMRA-labeled BSA probe fluorescence counterscreen. inhibition, % at 9.4 µM. AID 652035; in the data active = inhibition above about 23%;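 note: 0% = buffer low control and 100% = reference high control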
TCR-CD3 conf – TCR-CD3 interaction inhibition, confirmation; 1,200 tested, 48% active; inhibition, % at 9.4 µM; TAMRA-labeled TCR probe fluorescence binding assay; shares compounds with TCR-CD3 inh
PRMT1 confirm – confirmation of human PRMT1 inhibitors; 3,300 tested, 42% active; recombinant His-PRMT1, activity-based probe fluorescence polarization; inhibition, % at 2.79 µM; shares compounds with PRMT1 inh; AID 687036;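 active = mean inhibition across replicates above the hit cutoff derived for the earlier primary screen, cut at about 22% in these data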
* hit, by the source's call; / = not tested or not shown. Cut-off read from the data, not from the text of the source, unless noted: active = inhibition above about 19%; inactive = the rest.

SMILES	TCR-CD3 inh	HTRA1 inh	SIAE inh	PAD4 inh	ABHD4 inh	PRMT1 inh	BSA probe FL	TCR-CD3 conf	PRMT1 confirm
Cc1cc(NC(=O)CSc2nnc(COc3ccccc3)o2)no1	3	10	-1	-2	1	-2	/	/	/
O=C(O)CC(C(=O)O)N1C(=O)/C(=C/c2ccc(-c3nc4ccccc4s3)o2)SC1=S (stereo not given)	22*	15	4	4	38*	55*	-15	26*	-15
[C-]#[N+][C@]12C(=O)[C@H](C=C(Cl)[C@@]1(C)C=C)C(C)(C)[C@H]1C(=O)N(C)c3cccc2c31	/	/	0	/	-7	-1	/	/	/
Cc1nc(Cl)c2c(n1)NC1=C(O2)C(=O)CCC1	37*	17	3	10	6	36*	29*	30*	48*
COc1cccc(NC(=O)C2C3C=CC(O3)C2C(=O)O)c1 (stereo not given)	3	7	2	0	7	-1	/	/	/
C/C=C/Cn1c(SCc2ccc(C)cc2)nc2c1c(=O)[nH]c(=O)n2C	-1	-3	-5	-4	3	11	/	/	/
CC(=O)c1cccc(NC(=O)CSc2ccc(-c3ccco3)nn2)c1	26*	-4	5	-1	18	54*	3	6	66*
COc1ccccc1OCC(=O)N/N=C/C=C/c1ccc([N+](=O)[O-])o1	27*	0	16	-5	24	25*	-1	1	9
COCCN(C(=O)CC1C(=O)NCCN1Cc1ccc(-c2ccccc2)cc1)C(C)C (stereo not given)	24*	-5	4	5	15	4	10	6	/
CN(CCO)c1nc(N)c2c(N)nc3c(c2c1C#N)CC(=O)N3Cc1cccs1	21*	13	1	-3	21	27*	-6	3	1
CCS(=O)(=O)CCSc1nc2ccccc2s1	-2	2	-2	3	-1	3	/	/	/
Nc1[nH]c(C(=O)c2ccc(Cl)cc2)c(-c2ccc(Br)cc2)c1C(=O)c1c[nH]c2ccc(F)cc12	-2	/	-9	/	-10	3	/	/	/
O=C(N[C@H](C(=O)N1CCC[C@H]1C(=O)NC1CCCC1)C1CCCCC1)c1ccc(Cl)c(Cl)c1	5	/	-1	/	4	1	/	/	/
COc1cc2cc3c(N)c(C(=O)Nc4sc(C)c(C)c4C#N)sc3nc2cc1OC	24*	12	-34	-20	-10	27*	-14	3	2
Cc1cccc(-c2cccc3c4c([nH]c23)[C@@H]2C[C@H](N(C)C(=O)C3CCCCC3)[C@H]([C@H](C)O)CN2CC4)c1	/	/	-6	/	2	0	/	/	/
N#Cc1c(N)sc(=S)c2c1CCCCC2	26*	26	3	4	35*	40*	21	26*	36*
COc1ccccc1NC(=O)CSc1nc2c(sc3ccccc32)c(=O)n1CCN(C)C	10	-3	-4	14	6	70*	/	/	72*
CC(=O)OCCn1c2nc(=O)[nH]c(=O)c-2nc2cc(C)c(C)cc21	37*	12	20*	/	24	159*	51*	34*	150*
O=C(Cn1nnc(-c2ccccc2)n1)N/N=C/c1cccc([N+](=O)[O-])c1O	38*	/	-1	0	6	0	-3	50*	/
COc1ccc(CNS(=O)(=O)/C=C/c2ccc(OC)cc2CNC(=O)OC(C)(C)C)cc1	/	/	-5	/	-11	-2	/	/	/
Cc1ccc(C(=O)N/N=C/c2cccc(OC(=O)/C=C/c3ccco3)c2)cn1	4	/	-5	3	-5	-1	/	/	/
Cc1cc2nc3c(=O)[nH]c(=O)[nH]c3nc2c([N+](=O)[O-])c1N	24*	29	12	/	18	79*	85*	103*	112*
Oc1c(C=Nc2cccc3cccnc23)sc2ccccc12	29*	/	-3	1	-66	31*	60*	28*	32*
Cc1csc(NC(=O)CSc2sc3c(O)cc(=O)[nH]c3c2C#N)n1	23*	-8	-25	-26	-1	81*	-12	1	8
O=[N+]([O-])c1ccc(N=Nc2ccc(O)cc2O)cc1	2	0	4	-2	25	4	/	/	/
SMILES	TCR-CD3 inh	HTRA1 inh	SIAE inh	PAD4 inh	ABHD4 inh	PRMT1 inh	BSA probe FL	TCR-CD3 conf	PRMT1 confirm
CCOC(=O)C1=C(C)N=C2SCCC(=O)N2C1c1ccc(OC)cc1 (stereo not given)	/	/	/	-5	/	/	/	/	/
COc1ccc(-n2c(SCC(=O)NC3CCCCCC3)nnc2-c2ccncc2)cc1	/	/	3	/	10	5	/	/	/
NNC(=O)c1cccn(Cc2cccc(C(F)(F)F)c2)c1=O	4	-32	-13	1	1	-3	/	/	/
C=CC[C@H]1c2ccccc2[C@H]2N3N=Cc4ccccc4[C@H]3[C@H](CCCC)C(=O)N2N1C(=O)c1ccccc1	/	/	3	/	2	2	/	/	/
Cc1ccc2nc(C)cc(SCC(=O)N/N=C/c3ccco3)c2c1	19*	-13	0	7	9	52*	0	4	-3
COc1cc2ccccc2cc1C(=O)NNC(=O)c1ccccc1O	34*	27	0	-1	10	40*	-6	25*	-4
O=C(NNC(=O)c1ccccc1OCc1ccccc1)c1ccccc1O	33*	29	5	/	8	2	-17	19*	/
COc1ccc(NC(=O)CSc2sc3c(O)cc(=O)[nH]c3c2C#N)c(OC)c1	29*	-7	-4	-5	5	66*	-6	20*	4
O=C(NCCc1ccccc1)OCc1cn(Cc2ccccc2F)nn1	/	/	-1	/	0	-5	/	/	/
COc1ccccc1NC(=O)CSc1nnc(-c2ccco2)o1	4	1	3	0	-3	2	/	/	/
O=C(O)c1cccc(N2C(=O)/C(=C/c3ccc(SCc4ccc(Cl)cc4)o3)SC2=S)c1	20*	1	-5	/	32*	57*	-16	7	/
CCN(CC)c1ccc2nc3ccc(N)cc3[n+](-c3ccccc3)c2c1	124*	22	-11	/	11	26*	121*	97*	13
CC(=O)c1c(C)[nH]c(=S)c(C#N)c1-c1ccc(Cl)cc1	7	/	-3	-6	2	-1	/	/	/
COc1ccc(C(=O)NCc2ccc3c(c2)cc(C)n3C)cc1	16	6	-3	2	14	12	/	/	/
Cc1cc2cc(CNC(=O)c3ccco3)ccc2n1C	31*	5	6	9	7	36*	4	8	2

Compound activity deposited in PubChem by The Scripps Research Institute Molecular Screening Center.
